Calls of active or inactive are those of the source. The calls are words filed in the database; no cut-off is given here.
Legend:
[1] = biological target: T1, Ecto-NOX disulfide-thiol exchanger 2 (Homo sapiens) (UniProt Q16206); test: Inhibition of tNOX in human AGS cells assessed as reduction in cell migration; type: cell-based
T1 sequence (whole entry): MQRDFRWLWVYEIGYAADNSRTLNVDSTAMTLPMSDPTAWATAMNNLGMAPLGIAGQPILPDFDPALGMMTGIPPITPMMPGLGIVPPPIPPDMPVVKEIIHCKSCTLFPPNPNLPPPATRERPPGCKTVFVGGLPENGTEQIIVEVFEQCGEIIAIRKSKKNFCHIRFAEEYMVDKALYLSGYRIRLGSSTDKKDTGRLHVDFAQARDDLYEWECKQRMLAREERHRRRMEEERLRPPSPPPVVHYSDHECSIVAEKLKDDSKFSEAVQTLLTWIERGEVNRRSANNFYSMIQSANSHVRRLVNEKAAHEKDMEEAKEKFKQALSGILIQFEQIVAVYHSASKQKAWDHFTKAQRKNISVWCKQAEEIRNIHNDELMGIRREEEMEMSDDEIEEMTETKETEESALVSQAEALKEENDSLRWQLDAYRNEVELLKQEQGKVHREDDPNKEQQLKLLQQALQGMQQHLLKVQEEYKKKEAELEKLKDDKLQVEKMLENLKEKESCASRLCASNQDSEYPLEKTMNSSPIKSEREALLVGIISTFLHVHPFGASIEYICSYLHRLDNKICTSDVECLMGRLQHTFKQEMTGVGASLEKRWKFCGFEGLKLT

[2] = tested on: HeLa; test: Antiproliferative activity against human HeLa cells after 72 hrs by MTT assay; type: functional, cell-based
[3] = biological target: T2, DNA topoisomerase 1 (Homo sapiens) (UniProt P11387); test: Inhibition of Top1 (unknown origin)-mediated relaxation of pBR322 DNA at 0.5 uM incubated for 30 mins by ethidium bromide staining-based gel electrophoresis assay
T2 sequence (whole entry): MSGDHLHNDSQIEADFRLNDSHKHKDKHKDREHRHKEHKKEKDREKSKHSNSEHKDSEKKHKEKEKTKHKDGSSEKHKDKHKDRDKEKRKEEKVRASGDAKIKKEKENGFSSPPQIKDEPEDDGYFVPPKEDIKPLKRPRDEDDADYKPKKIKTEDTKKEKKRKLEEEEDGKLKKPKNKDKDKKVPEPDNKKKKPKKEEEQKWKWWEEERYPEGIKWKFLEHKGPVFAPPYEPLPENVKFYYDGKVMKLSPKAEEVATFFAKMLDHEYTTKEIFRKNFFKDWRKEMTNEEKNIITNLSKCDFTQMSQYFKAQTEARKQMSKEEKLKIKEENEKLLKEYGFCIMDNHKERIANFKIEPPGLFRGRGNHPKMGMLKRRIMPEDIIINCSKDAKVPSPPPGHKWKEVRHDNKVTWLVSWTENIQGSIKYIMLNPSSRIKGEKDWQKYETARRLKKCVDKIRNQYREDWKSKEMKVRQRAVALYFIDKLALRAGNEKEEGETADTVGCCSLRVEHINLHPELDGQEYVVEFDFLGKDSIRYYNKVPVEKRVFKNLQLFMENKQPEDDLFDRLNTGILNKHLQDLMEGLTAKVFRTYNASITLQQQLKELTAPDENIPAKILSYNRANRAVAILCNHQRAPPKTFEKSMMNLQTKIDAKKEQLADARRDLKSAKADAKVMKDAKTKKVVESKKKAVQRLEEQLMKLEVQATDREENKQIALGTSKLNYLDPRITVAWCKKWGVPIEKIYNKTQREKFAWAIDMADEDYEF
In short: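 Supercoiled pBR322 plasmid treated with Top1 without drug or with compound at 0.5, 2.5 or 10 µM; camptothecin as reference; relaxation assessed by gel electrophoresis.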

[4] = tested on: AGS; test: Induction of apoptosis in human AGS cells assessed as late apoptotic cells at 0.05 uM after 24 hrs by annexin V-FITC staining-based flow cytometric analysis (Rvb=0.3%); type: functional
In short: (§1)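 AGS cells exposed to compound for 24 h; Annexin V-FITC staining and flow cytometry used to give percentage of apoptotic cells; mean ± S.E. from at least three independent experiments.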

[5] = tested on: AGS; test: Induction of apoptosis in human AGS cells assessed as early apoptotic cells at 1 uM after 24 hrs by annexin V-FITC staining-based flow cytometric analysis (Rvb=7.2%); type: functional; in short: as §1
[6] = biological target: T1, Ecto-NOX disulfide-thiol exchanger 2 (Homo sapiens); test: Inhibition of tNOX in human AGS cells assessed as decrease in intracellular NAD+/NADH ratio in human AGS cells at 5 uM incubated for 5 mins

CNCCNc1c2c(c(NCCNC)c3occc13)C(=O)c1ccccc1C2=O
inhibition [1]: Active
IC50 [2]: 170 nM
inhibition [3]: Active
Activity [4]: 0.7%
Activity [5]: 21.6%
inhibition [6]: Active
